High-throughput results (PubChem)
Sampled rows, rich in hits. Any-hit rate of the full collection: about 2.9%.
Runt-SMMHC FRET: inhibitors of RUNX1 Runt–CBFb-SMMHC binding, primary screen, biochemical, FRET, Cerulean-Runt, Venus-CBFb-SMMHC, uHTS. Runt-related transcription factor 1 (Homo sapiens) + Core-binding factor subunit beta …. Cerulean-Runt/Venus-CBFb-SMMHC FRET ratio 530/480, 1 h. inhibition, % at 20 µM. hit rate 0.74% among 220,000;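 active = mean inhibition across duplicate retests at 20 µM reaching about 50%, limit read from the data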;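 also: inhibitors lower the FRET ratio by blocking Runt binding to CBFb-SMMHC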
proKLK7 act: proKLK7 zymogen activators, primary screen, biochemical, fluorescence intensity; Kallikrein-7 (Homo sapiens), P49862; purified proKLK7, EDANS-DABCYL substrate fluorescence; 100% is mature enzyme control, 0% vehicle; activation, % at 7 µM; hit rate 0.9% among 370,000; AID 652039, 2013;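 active = activation above the mean of all tested compounds plus 3 SD, computed per campaign excluding outliers beyond control limits, cut at about 13% in these data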
Target sequence (P49862 whole entry, looked up): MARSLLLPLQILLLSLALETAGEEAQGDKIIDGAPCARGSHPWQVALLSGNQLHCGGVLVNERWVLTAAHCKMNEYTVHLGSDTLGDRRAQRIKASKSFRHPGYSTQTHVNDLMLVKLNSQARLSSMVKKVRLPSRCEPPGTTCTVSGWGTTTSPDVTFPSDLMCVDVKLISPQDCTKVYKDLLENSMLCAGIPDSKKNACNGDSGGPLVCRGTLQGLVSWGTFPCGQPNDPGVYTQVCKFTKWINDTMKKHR
Wee1 degr inh: Wee1 degradation inhibitors, primary screen, cell-based, HeLa, Wee1K328M-luciferase, luminescence; HeLa Luc-Wee1K328M stability; 100% = proteasome inhibitor MG132 effect; hit rate 1.2% among 220,000; Wee1-like protein kinase (Homo sapiens), P30291; reporter increase, % at 5 µM;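 active = activation above the mean of all tested compounds plus 3 SD, set per screening run, cut at about 8.8% in these data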;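 also: cells exposed to compound for 20 h before luminescence read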
RanGTP-Imp inh: inhibitors of RanGTP-importin-beta interaction, primary screen, biochemical, FRET, CFP-Ran, YFP-importin-beta, homogeneous | inhibition, % (no concentration beside the values) | AID 2216, 2009 | cell-free CFP-Ran/YFP-importin-beta FRET ratio | hit rate 1.1% among 300,000 | Ran GTPase (GTP-bound) - importin-beta complex;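 active = more than half of the replicate wells show a fall in the fluorescence ratio signal beyond about 16%, limit read from the data, passing the limit was not always enough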
AI-2 QS mod: Vibrio harveyi AI-2 quorum sensing modulators, primary screen, JMH597 strain, luminescence/OD600 ratio. Vibrio harveyi JMH597 AI-2 luminescence/OD600 ratio, 9 h; hits give low values; strain lacks LuxN and CqsS sensors; 0 = neutral-control median. activity change, % at 7.5 µM. hit rate 0.4% among 300,000; in the data active = activity change below about -75%, passing the limit was not always enough;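 also: luminescence divided by OD600 gain over 9 h not by final OD600 alone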
Runt-CBFb FRET: inhibitors of RUNX1 Runt–CBFb binding, primary screen, biochemical, FRET, Cerulean-Runt, Venus-CBFb, uHTS | Cerulean-Runt/Venus-CBFb FRET ratio 530/480, 1 h | inhibition, % at 20 µM | hit rate 0.46% among 220,000;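 active = inhibition over about 50% at 20 µM in the single-dose screen, limit read from the data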
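Schedule: protein complex preformed 1 h, compound exposure 1 h, room temperature, dark; test system: Cerulean-labeled Runt domain protein; amount: 100 nM per protein; buffer or medium: Tris 50 mM pH 7.5, KCl, K2SO4, 0.01% BSA; read-out: loss of energy transfer signal; detection: FRET fluorescence; controls: 5 µM unlabeled CBFb as full-inhibition high control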
YIC FRET counter: YIC intramolecular FRET probe signal interference, dose response, counter-screen for RanGTP-importin-beta inhibitor project, biochemical, fluorescence FRET; IC50, µM; hit rate 40% among 1,000; shares compounds with RanGTP-Imp inh; Purified YIC probe, intramolecular FRET ratio YFP/CFP;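 active = fitted half-maximal inhibitory concentration no more than tenfold above the top dose tested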
Large screens that a line does not name were inactive (follow-up assays come after a bar, where shown).

O=C(CSc1nnc(-c2ccc(F)cc2)o1)Nc1ccc(S(=O)(=O)N2CCCC2)cc1	RanGTP-Imp inh 17 | YIC FRET counter inactive
CCCC(=O)N1CCN(c2ccc(NC(=S)NC(=O)c3cccc(C)c3)cc2)CC1	none
Nc1cc(=O)[nH]c(SCC(=O)Nc2cccc(Cl)c2)n1	RanGTP-Imp inh inconclusive
N=C(N)SCc1nc2ccccc2c(=O)n1-c1ccccc1Cl	RanGTP-Imp inh 26.1 | YIC FRET counter inactive
COc1ccc2c(c1)O/C(=C\c1ccco1)C2=O	Runt-SMMHC FRET 61, RanGTP-Imp inh 21 | YIC FRET counter 19
CC(C)Oc1cc2oc(=O)c3c(c2cc1Cl)CCC3	none
O=[N+]([O-])c1ccccc1/C=N/n1c(C2CCCCC2)n[nH]c1=S	none
CCn1c(Cc2ccc(OC)cc2)nnc1SCc1nc2ccccc2c(=O)[nH]1	none
O=C(O)[C@@H]1[C@H]2C[C@H]3c4[nH]c5ccccc5c4CCN3C[C@@H]2CC[C@@H]1O	none (no result: Runt-SMMHC FRET, Wee1 degr inh, RanGTP-Imp inh, AI-2 QS mod, Runt-CBFb FRET)
COc1ccc(CCn2c(=N)c(S(=O)(=O)c3ccc(C)cc3)cc3c(=O)n4ccccc4nc32)cc1	none (no result: Runt-SMMHC FRET, Wee1 degr inh, Runt-CBFb FRET)
COc1ccc2oc(=Nc3ccccc3)c(-c3nc4ccccc4[nH]3)cc2c1	none
O=C1C2C3CCC(C3)C2C(=O)N1Cc1ccccc1 (configuration not stated)	none
Cc1cc2c(c(=O)n1CC1CCCO1)C(c1ccco1)C(C#N)=C(N)O2 (configuration not stated)	RanGTP-Imp inh 23, Runt-CBFb FRET 112 | YIC FRET counter 14
Nc1nc2n(n1)C(c1cccc(Cl)c1)CC(c1ccc(F)cc1)N2 (configuration not stated)	none
O=C(O)/C=C/C(=O)Nc1ccc(OC(F)(F)F)cc1Br	none
COC(=O)[C@]1(CNC(=O)C(C)(C)C)CC(=O)N(Cc2ccc(Cl)cc2)[C@@H]1c1ccc(OC)cc1	none (no result: Runt-SMMHC FRET, Wee1 degr inh, RanGTP-Imp inh, AI-2 QS mod, Runt-CBFb FRET)
COc1ccccc1C(=O)NC(=S)Nc1ccc(N2CCCC2)cc1	RanGTP-Imp inh 19.7 | YIC FRET counter inactive
CCN(CC)S(=O)(=O)c1cc(C(=O)Nc2ccccc2[N+](=O)[O-])ccc1Cl	RanGTP-Imp inh 25 | YIC FRET counter inactive
COc1ccc(OC)c(C(=O)CSc2nnc(Cc3cccs3)n2CCc2ccccc2)c1	RanGTP-Imp inh inconclusive
COc1ccc(CCNC(=O)c2cc3c(=O)n4ccccc4nc3n(CCCN3CCOCC3)c2=N)cc1	RanGTP-Imp inh 19.8 (no result: Runt-SMMHC FRET, Wee1 degr inh, Runt-CBFb FRET) | YIC FRET counter 21.5
COc1ccc(/C=N/NC(=O)c2sc3nc(C)cc(C)c3c2N)cc1	RanGTP-Imp inh 22.8 | YIC FRET counter 6.59
O=C(CSc1nnc(-c2cccnc2)n1Cc1ccco1)Nc1ccc(Cl)cc1	none (no result: Runt-SMMHC FRET, Wee1 degr inh, RanGTP-Imp inh, AI-2 QS mod, Runt-CBFb FRET)
Clc1ccc(-c2nnc(SCc3nc4ccccc4[nH]3)o2)c(Cl)c1	RanGTP-Imp inh 32.4 | YIC FRET counter inactive
CCn1c(O)c(/C=C2\C=Nc3ccccc32)sc1=O	none
CCCCOc1ccc(OCCSc2nc3ccccc3n2CC(=O)O)cc1	RanGTP-Imp inh 18 (no result: Runt-SMMHC FRET, Wee1 degr inh, Runt-CBFb FRET) | YIC FRET counter inactive
COc1ccc(NC(=O)/C(C#N)=C/c2cccnc2)c(OC)c1	none (no result: Runt-SMMHC FRET, Wee1 degr inh, Runt-CBFb FRET)
Nc1c(C(=O)NCc2ccccc2)c2nc3ccccc3nc2n1-c1ccc2c(c1)OCO2	RanGTP-Imp inh 35 | YIC FRET counter 11
COc1cc(/C=C(\C#N)C(=O)Nc2cccc3ncccc23)cc(OC)c1OC	RanGTP-Imp inh 36 | YIC FRET counter inactive
COc1cccc(/C=N/NC(=O)CC2C(=O)NN=C2C)c1OC (configuration not stated)	none
CCC(c1nnnn1C1CCCC1)N1CCC(C(N)=O)CC1 (configuration not stated)	RanGTP-Imp inh 16.2 | YIC FRET counter inactive
CCOC(=O)[C@H]1[C@H]2COc3ccc(OC)cc3[C@@H]2N2C(=O)CN(C)C(=O)[C@@]12C	none (no result: Runt-SMMHC FRET, Wee1 degr inh, RanGTP-Imp inh, AI-2 QS mod, Runt-CBFb FRET)
CSc1ccc(/C=C(/Sc2nnc(-c3ccccc3)o2)C(=O)O)cc1	RanGTP-Imp inh 25.0 | YIC FRET counter 41
CC(=O)c1cccc(NC(=O)CSc2ccc(-c3ccc4c(c3)OCO4)nn2)c1	none
COC(=O)C(C)Oc1ccc2c(c1)O/C(=C\c1ccco1)C2=O (configuration not stated)	RanGTP-Imp inh 21 (no result: Runt-SMMHC FRET, Wee1 degr inh, Runt-CBFb FRET) | YIC FRET counter 17
O=C(O)C1CCN(S(=O)(=O)Cc2ccccc2)CC1	none (no result: Runt-SMMHC FRET, Wee1 degr inh, Runt-CBFb FRET)
O=C(NCc1ccco1)Nc1ccc([N+](=O)[O-])cc1	none
O=C(Cn1cnc2ccccc2c1=O)Nc1ccc(N2CCOCC2)cc1	none
COc1cc(C(=O)NCCCNc2nc3cc(C)cc(C)c3cc2C#N)cc(OC)c1OC	Runt-SMMHC FRET 73, RanGTP-Imp inh 21 (no result: Runt-CBFb FRET) | YIC FRET counter 28
COc1ccc(-c2nc(/C=C3\C(C)=Nc4ccccc43)c(O)o2)cc1	RanGTP-Imp inh 28 | YIC FRET counter inactive
COc1ccc(N2C(=O)N3[C@H](c4ccc(Br)cc4)[C@@H]4C(=O)N(C(C)(C)C)C(=O)[C@@H]4[C@]3(Cc3ccccc3)C2=O)cc1	RanGTP-Imp inh 26.1 (no result: Runt-SMMHC FRET, Wee1 degr inh, Runt-CBFb FRET) | YIC FRET counter inactive
CCN(CC)c1ccc(/C=N/NC(=O)c2c(Cl)cnn2C)c(O)c1	Runt-SMMHC FRET 83, RanGTP-Imp inh 22, Runt-CBFb FRET 74 | YIC FRET counter 4
CCOC(=O)c1[nH]c(C)c(C(=O)N(C)Cc2ccccc2)c1C	RanGTP-Imp inh 25 | YIC FRET counter inactive
CN1C(=O)Cc2cc(S(=O)(=O)N3CCN(c4ccccc4F)CC3)ccc21	none (no result: Runt-SMMHC FRET, Wee1 degr inh, Runt-CBFb FRET)
Cc1cc(C)c[n+](-c2nc3ccccc3nc2[N-]S(=O)(=O)c2ccc(Br)s2)c1	Runt-SMMHC FRET 78, RanGTP-Imp inh 30 | YIC FRET counter 7.9
CCOc1ccccc1NC(=O)c1ccc2nc[nH]c2c1	none (no result: Runt-SMMHC FRET, Wee1 degr inh, Runt-CBFb FRET)
